From ChEMBL document CHEMBL1131341, “Orally active antimalarial 3-substituted trioxanes: new synthetic methodology and biological evaluation” (J Med Chem, 1998)
pIC50: −log10 of the molar value.

Columns and labels:
[1] = system: Plasmodium berghei; experiment: Effective in vivo dose ED90 against Plasmodium berghei N on oral administration; type: functional
Summary of the method: (§1)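 Mice infected with chloroquine-sensitive P. berghei (N) were dosed daily for 4 days at 1, 3, 10 and 30 mg/kg, with five mice per dose regimen. The ED values were derived from these four dose levels.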

[2] = system: Plasmodium berghei; experiment: Effective in vivo dose ED50 against Plasmodium berghei N after oral dose at 1,3,10 or 30 mg/kg/day, n=5; type: functional; summary of the method: as §1
[3] = system: Plasmodium falciparum; experiment: In vitro antimalarial activity in chloroquine-sensitive Plasmodium falciparum NF54; type: functional, organism-based
Summary of the method: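 IC50 (nM) was measured against cultured parasites in quadruplicate and derived from fitted dose-response curves with R² ≥0.989.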

[4] = system: Plasmodium berghei; experiment: Effective in vivo dose ED50 against Plasmodium berghei N after subcutaneous dose at 1,3,10 or 30 mg/kg/day, n=5; type: functional; conditions: sc; summary of the method: as §1

Compound | ED90 [1] | ED50 [2] | pIC50 [3] | ED50 [4]
CO[C@H]1O[C@]2(c3ccc(CO)cc3)CC[C@H]3CCCCC31OO2 | 12 µM/kg | 5.5 mg/kg | 7.82 | 3.4 mg/kg
CO[C@H]1O[C@]2(c3ccccc3)CC[C@H]3CCCCC31OO2 | – | – | 7.42 | –
CO[C@@H]1O[C@]2(c3ccco3)CC[C@H]3CCCCC31OO2 | – | – | 6.22 | –
CO[C@@H]1O[C@]2(c3ccccc3)CC[C@H]3CCCCC31OO2 | – | – | 6.96 | –
CO[C@@H]1O[C@]2(c3ccc(COCc4ccc(F)cc4)cc3)CC[C@H]3CCCCC31OO2 | – | – | 7.38 | –
CO[C@H]1O[C@]2(C)CC[C@H]3CCCCC31OO2 | – | – | 6.02 | –
CO[C@@H]1O[C@@]2(c3ccccc3)OOC13CCCC[C@@H]3CC2C (some centres not stated) | – | – | 7.68 | –
CO[C@@H]1O[C@]2(c3cccc4ccccc34)CC[C@H]3CCCCC31OO2 | – | – | 6.77 | –
CO[C@H]1O[C@]2(c3ccc(COCc4ccc(F)cc4)cc3)CC[C@H]3CCCCC31OO2 | 6.8 µM/kg | 3.8 mg/kg | 7.64 | 3.5 mg/kg
COC(=O)OCc1ccc([C@@]23CC[C@H]4CCCCC4(OO2)[C@H](OC)O3)cc1 | – | – | 7.10 | –
COCc1ccc([C@@]23CC[C@H]4CCCCC4(OO2)[C@H](OC)O3)cc1 | – | – | 7.41 | –
CO[C@@H]1O[C@]2(c3ccc(CO)cc3)CC[C@H]3CCCCC31OO2 | – | – | 7.11 | –
CO[C@@H]1O[C@]2(c3ccc(F)cc3)CC[C@H]3CCCCC31OO2 | – | – | 7.19 | –
CO[C@H]1O[C@]2(c3cccc4ccccc34)CC[C@H]3CCCCC31OO2 | – | – | 7.36 | –
C[C@@H]1CC[C@H]2[C@@H](C)C(=O)O[C@@H]3O[C@@]4(C)CC[C@@H]1[C@]32OO4 [ARTEMISININ] | – | 8.5 mg/kg | 8.04 | 3 mg/kg
CO[C@H]1O[C@]2(CF)CC[C@H]3CCCCC31OO2 | – | – | 6.80 | –

Compound | ED90 [1] | ED50 [2] | pIC50 [3] | ED50 [4]
CO[C@@H]1O[C@]2(CF)CC[C@H]3CCCCC31OO2 | – | – | 6.49 | –
CO[C@H]1O[C@]2(c3ccc(C(F)(F)F)cc3)CC[C@H]3CCCCC31OO2 | – | – | 7.28 | –
CCN(CC)CCCC(C)Nc1ccnc2cc(Cl)ccc12 (configuration not stated) [CHLOROQUINE] | – | 1.2 mg/kg | – | 1 mg/kg
COc1ccc([C@@]23CC[C@H]4CCCCC4(OO2)C(OC)O3)cc1 (some centres not stated) | – | – | < 5.60 | –
CO[C@H]1O[C@]2(c3ccc(-c4ccccc4)cc3)CC[C@H]3CCCCC31OO2 | – | – | 7.17 | –
CO[C@@H]1O[C@]2(c3ccc(-c4ccccc4)cc3)CC[C@H]3CCCCC31OO2 | – | – | 7.12 | –
CO[C@H]1O[C@]2(CCC(F)(F)F)CC[C@H]3CCCCC31OO2 | – | – | 7.08 | –
CO[C@H]1O[C@]2(c3ccc(F)cc3)CC[C@H]3CCCCC31OO2 | 23 µM/kg | 10 mg/kg | 7.52 | 6.8 mg/kg
CO[C@@H]1O[C@]2(c3ccc(COC(C)=O)cc3)CC[C@H]3CCCCC31OO2 | – | – | 7.36 | –
COCc1ccc([C@@]23CC[C@H]4CCCCC4(OO2)[C@@H](OC)O3)cc1 | – | – | 7.29 | –
CO[C@@H]1O[C@]2(c3ccc(C(F)(F)F)cc3)CC[C@H]3CCCCC31OO2 | – | – | 7.41 | –
CO[C@H]1O[C@]2(c3ccc(F)cc3C)CC[C@H]3CCCC[C@@]31OO2 | – | – | 7.47 | –
CO[C@H]1O[C@]2(c3ccc(Cl)cc3)CC[C@H]3CCCCC31OO2 | – | – | 7.26 | –
CO[C@H]1O[C@]2(c3ccc(COC(C)=O)cc3)CC[C@H]3CCCCC31OO2 | 22 µM/kg | 14 mg/kg | 7.70 | 2.8 mg/kg
CO[C@@H]1O[C@]2(c3ccc(F)cc3C)CC[C@H]3CCCC[C@@]31OO2 | – | – | 7.00 | –
CO[C@@H]1O[C@]2(c3ccc(Cl)cc3)CC[C@H]3CCCCC31OO2 | – | – | 7.31 | –
